Experimental findings from ChEMBL document CHEMBL1806428, “Design and synthesis of spiro derivatives of parthenin as novel anti-cancer agents” (Eur J Med Chem, 2011) are described below.

A short description of data set [1]: Partition coefficient, log P of the compound. The format is physicochemical. To be noted: octanol/water.
For the next data set, the system named is SW-620. In words: Cytotoxicity against human SW620 cells assessed as cell growth after 48 hrs by sulforhodamine B assay. It is filed as functional, cell-based. The conditions noted are these: Homo sapiens, SW-620, 48 h. In outline: (§1)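 Log-phase cells seeded at 10^4/well and allowed to attach for 24 h at 37 °C, 5% CO2. Exposed for 48 h to 0.1–100 (1:10 serial dilutions), four replicate wells per condition. Fixed with cold 50% TCA for 1 h at 4 °C, stained with sulforhodamine B, dye dissolved in Tris, OD read at 540 nm. Blank-subtracted growth expressed relative to untreated cells (100%); IC50 reported.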
Background: The SRB assay estimates cell density from bound dye.

A further data set deals with DU-145. The data set is described as follows: Cytotoxicity against human DU145 cells assessed as cell growth after 48 hrs by sulforhodamine B assay. It is filed as functional, cell-based. The conditions noted are these: Homo sapiens, DU-145, 48 h. In outline: as §1
The test system of a further data set is PC-3. The data set is described as follows: Cytotoxicity against human PC3 cells assessed as cell growth after 48 hrs by sulforhodamine B assay. It is filed as functional, cell-based. The conditions noted are these: Homo sapiens, PC-3, 48 h. In outline:
as §1

One may read the logP as the decadic logarithm of the partition coefficient of the neutral form, usually between octanol and water. Low readings indicate lower lipophilicity, high ones higher lipophilicity. The IC50 is the point on the concentration scale where inhibition reaches its midpoint. `Cc1ccccc1N1C[C@]12C(=O)O[C@@H]1[C@H]2CC[C@H](C)[C@]2(O)C=CC(=O)[C@@]12C` had a log partition coefficient (logP) in data set [1] of 1.83. Besides, the 50% inhibitory concentration (IC50) is 22 µM in the data set on SW-620, 30 µM in the data set with DU-145 and 12.5 µM with PC-3.
As for `C[C@H]1CC[C@@H]2[C@@H](OC(=O)[C@]23CC(c2c(Cl)cccc2Cl)=NO3)[C@]2(C)C(=O)C=C[C@@]12O`, the logP in data set [1] was 2.67. The results for the 50% inhibitory concentration (IC50) in the data set with SW-620, in the data set with DU-145 and in the data set on PC-3 were 43 µM, 38 µM and 56 µM, respectively.
Compound `C[C@H]1CC[C@@H]2[C@@H](OC(=O)[C@]23CC(c2ccc([N+](=O)[O-])cc2)=NO3)[C@]2(C)C(=O)C=C[C@@]12O` gave a log partition coefficient (logP) in data set [1] of 1.37. Besides, the IC50 in the data set on SW-620 was 9 µM; with DU-145, 7 µM; in the data set on PC-3, 12 µM.
With `C[C@H]1CC[C@@H]2[C@@H](OC(=O)[C@]23CC(c2ccc(N(C)C)cc2)=NO3)[C@]2(C)C(=O)C=C[C@@]12O`, in data set [1], the lipophilicity (logP) came to 1.51. Besides, the concentration for half-maximal inhibition (IC50) worked out at 5.1 µM in the data set on SW-620, 4.5 µM in the data set with DU-145 and 6.3 µM in the data set with PC-3.
The matching figures for `C[C@H]1CC[C@@H]2[C@@H](OC(=O)[C@]23CC(c2ccc(C#N)cc2)=NO3)[C@]2(C)C(=O)C=C[C@@]12O`: 1.17, 53 µM, 26 µM and 32 µM.
Regarding `Cc1ccccc1C1=NO[C@]2(C1)C(=O)O[C@@H]1[C@H]2CC[C@H](C)[C@]2(O)C=CC(=O)[C@@]12C`, in data set [1], the logP was 1.86. Besides, the IC50 was 5 µM with SW-620, 12 µM in the data set on DU-145 and 10 µM in the data set on PC-3.
The compound `Cc1cccc(C2=NO[C@]3(C2)C(=O)O[C@@H]2[C@H]3CC[C@H](C)[C@]3(O)C=CC(=O)[C@@]23C)c1` registered a lipophilicity (logP) in data set [1] of 1.86. Moreover, the IC50 with SW-620 came out at 15 µM; in the data set on DU-145, 28 µM; with PC-3 it was 66.6 µM.
Compound `C[C@H]1CC[C@@H]2[C@@H](OC(=O)[C@]23CC(c2ccc(Cl)cc2)=NO3)[C@]2(C)C(=O)C=C[C@@]12O` had a log partition coefficient (logP) in data set [1] of 2.09. The concentration for half-maximal inhibition (IC50) turned out to be 51 µM in the data set with SW-620, 43 µM in the data set on DU-145 and 49 µM in the data set on PC-3.
Compound `C[C@H]1CC[C@@H]2[C@@H](OC(=O)[C@]23CC(c2ccccc2Cl)=NO3)[C@]2(C)C(=O)C=C[C@@]12O` came in with a logP in data set [1] of 2.09. Besides, the 50% inhibitory concentration (IC50) in the data set on SW-620 worked out at 9 µM; in the data set with DU-145, 19 µM; in the data set on PC-3, 12 µM.
The like results for `C[C@H]1CC[C@@H]2[C@@H](OC(=O)[C@]23CN3c2cccc([N+](=O)[O-])c2)[C@]2(C)C(=O)C=C[C@@]12O` were, in that order, 1.31, 61 µM, 30 µM and 10.1 µM.
As for `C[C@H]1CC[C@@H]2[C@@H](OC(=O)[C@]23CN3c2ccccc2)[C@]2(C)C(=O)C=C[C@@]12O`, the logP in data set [1] amounted to 1.38. Moreover, the IC50 with SW-620 amounted to 87.7 µM; in the data set with DU-145 it was 31.4 µM; in the data set with PC-3, 10.6 µM.
Turning to `C[C@H]1CC[C@@H]2[C@@H](OC(=O)[C@]23CC(c2cccc([N+](=O)[O-])c2)=NO3)[C@]2(C)C(=O)C=C[C@@]12O`, the logP in data set [1] was 1.37. In addition, the concentration for half-maximal inhibition (IC50) in the data set with SW-620 was 49 µM; in the data set with DU-145, 51 µM; in the data set on PC-3, 55 µM.
The compound `Cc1ccc(N2C[C@]23C(=O)O[C@@H]2[C@H]3CC[C@H](C)[C@]3(O)C=CC(=O)[C@@]23C)cc1` displayed a logP in data set [1] of 1.83. In addition, the half-inhibitory concentration (IC50) in the data set on SW-620 worked out at 32 µM; in the data set on DU-145, 36 µM; in the data set on PC-3, 25 µM.
Take `C[C@H]1CC[C@@H]2[C@@H](OC(=O)[C@]23CN3c2ccccc2[N+](=O)[O-])[C@]2(C)C(=O)C=C[C@@]12O`: the logP in data set [1] was found to be 1.31. For the same compound, the IC50 with SW-620 was 33 µM; with DU-145 it was 28 µM; with PC-3 it was 10 µM.
`C[C@H]1CC[C@@H]2[C@@H](OC(=O)[C@]23CC(c2ccccc2)=NO3)[C@]2(C)C(=O)C=C[C@@]12O` displayed a logP in data set [1] of 1.41. Besides, the IC50 in the data set with SW-620 came to 45.4 µM; with DU-145, 39.8 µM; in the data set with PC-3 it was 46 µM.
For `COc1ccc(C2=NO[C@]3(C2)C(=O)O[C@@H]2[C@H]3CC[C@H](C)[C@]3(O)C=CC(=O)[C@@]23C)cc1`, the log partition coefficient (logP) in data set [1] worked out at 1.47. The values for the IC50 with SW-620, in the data set with DU-145 and in the data set on PC-3 were 41 µM, 20 µM and 35 µM, respectively.
In data set [1], `C[C@H]1CC[C@@H]2[C@@H](OC(=O)[C@]23CC(c2ccccc2Br)=NO3)[C@]2(C)C(=O)C=C[C@@]12O` gave a log partition coefficient (logP) of 2.22. The IC50 in the data set on SW-620 worked out at 44 µM; in the data set on DU-145, 18 µM; in the data set on PC-3, 51 µM.
The matching figures for `COc1ccc(C2=NO[C@]3(C2)C(=O)O[C@@H]2[C@H]3CC[C@H](C)[C@]3(O)C=CC(=O)[C@@]23C)cc1OC`: 1.06, 86 µM, 84 µM and 25 µM.
Compound `C[C@H]1CC[C@@H]2[C@@H](OC(=O)[C@]23CC(c2ccccc2[N+](=O)[O-])=NO3)[C@]2(C)C(=O)C=C[C@@]12O` returned a lipophilicity (logP) in data set [1] of 1.37. Also, the values for the half-maximal inhibitory concentration (IC50) with SW-620, in the data set on DU-145 and in the data set with PC-3 were 40 µM, 34 µM and 37 µM, respectively.
The compound `C[C@H]1CC[C@@H]2[C@@H](OC(=O)[C@]23CC(c2ccc(O)cc2)=NO3)[C@]2(C)C(=O)C=C[C@@]12O` showed a logP in data set [1] of 0.932. The IC50 was determined as 89 µM in the data set on SW-620, 93 µM in the data set with DU-145 and 20 µM with PC-3.
The matching figures for `C[C@H]1CC[C@@H]2[C@@H](OC(=O)[C@]23CN3c2cccc(Cl)c2)[C@]2(C)C(=O)C=C[C@@]12O`: 2.03, 48.4 µM, 39.5 µM and 86.1 µM.
For the compound `COc1ccc(N2C[C@]23C(=O)O[C@@H]2[C@H]3CC[C@H](C)[C@]3(O)C=CC(=O)[C@@]23C)cc1`, the log partition coefficient (logP) in data set [1] was 1.41. Also, the values for the half-maximal inhibitory concentration (IC50) with SW-620, in the data set with DU-145 and with PC-3 were 30 µM, 78 µM and 12 µM, respectively.
The compound `COc1cc(C2=NO[C@]3(C2)C(=O)O[C@@H]2[C@H]3CC[C@H](C)[C@]3(O)C=CC(=O)[C@@]23C)ccc1O` returned a lipophilicity (logP) in data set [1] of 0.75. In addition, the half-inhibitory concentration (IC50) in the data set on SW-620 came out at 88 µM; in the data set with DU-145, 71 µM; in the data set on PC-3 it was 16 µM.
Consider `C[C@H]1CC[C@@H]2[C@@H](OC(=O)[C@]23CC(c2c(F)cccc2F)N(c2ccccc2)O3)[C@]2(C)C(=O)C=C[C@@]12O` (mixture of isomers), for which the logP in data set [1] was found to be 3.42.
For the compound `C[C@H]1CC[C@@H]2[C@@H](OC(=O)[C@]23CC(c2ccc(Br)cc2)N(c2ccccc2)O3)[C@]2(C)C(=O)C=C[C@@]12O` (mixture of isomers), the log partition coefficient (logP) in data set [1] stood at 4.
As to `C[C@H]1CC[C@@H]2[C@@H](OC(=O)[C@]23CC(c2ccc(F)cc2)N(c2ccccc2)O3)[C@]2(C)C(=O)C=C[C@@]12O` (mixture of isomers), the logP in data set [1] is 3.35.
In data set [1], `C[C@H]1CC[C@@H]2[C@@H](OC(=O)[C@]23CC(c2ccc([N+](=O)[O-])cc2)N(c2ccccc2)O3)[C@]2(C)C(=O)C=C[C@@]12O` (mixture of isomers) had a logP of 3.15.
